From PubChem BioAssay
TbHK1 inh: T. brucei hexokinase 1 inhibition. inhibition, % at 10 µM. recombinant TbHK1, G6PDH-coupled NADH A340. AID 1430. hit rate 0.11% among 220,000;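 active means inhibition of 50% or more in the single-dose primary screen; inactive means inhibition below 50%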
Runt-SMMHC FRET: Runt domain-CBFb-SMMHC interaction inhibition; Cerulean-Runt/Venus-CBFb-SMMHC FRET ratio 530/480, 1 h; Q01196+Q13951; inhibition, % at 20 µM; hit rate 0.74% among 220,000; AID 1434;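 active means mean inhibition across duplicate retests at 20 µM reaching about 50%, limit read from the data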;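 further: 0% = DMSO wells and 100% = wells with excess untagged CBFb-SMMHC; inhibitors lower the FRET ratio by blocking Runt binding to CBFb-SMMHC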
Hck Nef HTS: blocks Nef-activated human Hck kinase | Recombinant Hck-YEEI plus Nef, Z-Lyte FRET kinase assay | inhibition, % at 20 µM | hit rate 0.68% among 220,000 | AID 463187;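 active means Hck-Nef kinase inhibition above about 50%, limit read from the data; inactive means inhibition below that limit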;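 further: 0% = DMSO with Hck plus Nef and 100% = Hck alone without Nef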
Target sequence (P08631 whole entry, looked up): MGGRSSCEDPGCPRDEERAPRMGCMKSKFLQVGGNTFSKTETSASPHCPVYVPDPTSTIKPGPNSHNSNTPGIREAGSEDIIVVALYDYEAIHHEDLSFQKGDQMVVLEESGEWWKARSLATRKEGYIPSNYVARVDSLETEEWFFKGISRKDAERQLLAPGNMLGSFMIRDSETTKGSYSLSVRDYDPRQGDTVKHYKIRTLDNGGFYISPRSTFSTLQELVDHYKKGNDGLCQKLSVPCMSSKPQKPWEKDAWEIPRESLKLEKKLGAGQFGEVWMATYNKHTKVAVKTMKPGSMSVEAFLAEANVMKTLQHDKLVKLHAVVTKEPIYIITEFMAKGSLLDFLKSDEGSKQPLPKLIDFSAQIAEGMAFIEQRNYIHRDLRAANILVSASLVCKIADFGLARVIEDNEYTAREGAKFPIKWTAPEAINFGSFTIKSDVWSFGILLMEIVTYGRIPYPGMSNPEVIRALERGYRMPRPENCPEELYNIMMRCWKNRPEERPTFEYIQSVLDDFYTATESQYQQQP
Runt-CBFb FRET: inhibitors of human RUNX1 Runt domain binding to CBFb. Q01196+Q13951. Cerulean-Runt/Venus-CBFb FRET ratio 530/480, 1 h. inhibition, % at 20 µM. hit rate 0.46% among 220,000;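 active means inhibition over about 50% at 20 µM in the single-dose screen, limit read from the data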;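 further: 0% = DMSO wells and 100% = excess unlabeled CBFb competitor control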
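System: Cerulean-labeled Runt domain protein | Quantity: 100 nM of each labeled protein | Schedule: 1 h compound exposure, room temperature | Detection: Fluorescence energy transfer, 422 nm excitation, 530/480 nm emission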
RanGTP-Imp inh: inhibitors of RanGTP-importin-beta interaction, primary screen, biochemical, FRET, CFP-Ran, YFP-importin-beta, homogeneous | AID 2216 | cell-free CFP-Ran/YFP-importin-beta FRET ratio | inhibition, % (test concentration not listed) | hit rate 1.1% among 300,000;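 active means more than half of the replicate wells show a fall in the fluorescence ratio signal beyond about 16%, limit read from the data, passing the limit was not always enough; inconclusive means exactly half of the replicate wells pass the set limit; inactive means fewer than half of replicates pass the limit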;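 further: 0% = DMSO wells and 100% = Ran loaded with GDP instead of GTP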
Starred values were filed as active, the others as inactive. Most compounds without a hit are left out; they make up all but 1.9% or so of the library.

What do the screens show for `Cc1ccc(Cl)cc1-n1c(=O)cc(N2CCN(C(=O)c3ccco3)CC2)[nH]c1=O`?
TbHK1 inh: 4.5; Runt-SMMHC FRET: 1.7; Hck Nef HTS: 9.3; Runt-CBFb FRET: -0.6; RanGTP-Imp inh: 32.4*

How did COc1cc(C(=O)Nc2ccc(Nc3ccccc3)cc2)cc(OC)c1OC do in these assays?
RanGTP-Imp inh: -0.3

Results for CCN(CC)S(=O)(=O)c1ccc(C(=O)NCc2n[nH]c(=S)n2-c2ccc(Cl)c(Cl)c2)cc1 ?
TbHK1 inh: 0.8; Runt-SMMHC FRET: 15.4; Hck Nef HTS: 19.8; Runt-CBFb FRET: 6.4; RanGTP-Imp inh: -1.8

Results for COc1ccc(N2CCN(c3nc(=S)n(-c4ccccc4)c(C)c3C(C)=O)CC2)cc1 ?
TbHK1 inh: -9.9; Runt-SMMHC FRET: -27.1; Hck Nef HTS: 0.6; Runt-CBFb FRET: 7.0; RanGTP-Imp inh: 91.8*

How did O=C(O)C(=O)/C(=C\c1ccccc1)c1ccc2ccccc2n1 do in these assays?
TbHK1 inh: -11.7; Runt-SMMHC FRET: 51.5*; Hck Nef HTS: 18.0; Runt-CBFb FRET: 7.1; RanGTP-Imp inh: 30.9*

What do the screens show for `N#C/C(=C/c1ccncc1)c1nc2ccccc2s1`?
TbHK1 inh: -21.0; Runt-SMMHC FRET: -39.8; Hck Nef HTS: 16.0; Runt-CBFb FRET: -16.5; RanGTP-Imp inh: 84.0*

How did CC(=O)c1ccc(OCCCC(=O)NCCc2ccc(C(F)(F)F)cc2)cc1 do in these assays?
RanGTP-Imp inh: -0.6

What do the screens show for `COc1ccc(OC)c(C2Nc3c(Cl)ccc(C(=O)O)c3C3C=CCC32)c1` (centres undefined)?
TbHK1 inh: 11.4; Runt-SMMHC FRET: 14.1; Hck Nef HTS: -6.9; Runt-CBFb FRET: 20.9; RanGTP-Imp inh: -0.4

Results for Cc1cc(=O)oc2c(CN3CCN(C)CC3)c(O)c(Cl)cc12 ?
TbHK1 inh: -40.2; Runt-SMMHC FRET: 136.2*; Hck Nef HTS: 105.8*; Runt-CBFb FRET: 97.2*; RanGTP-Imp inh: 14.1

Results for COc1cccc2cc(-c3nc4ccccc4[nH]3)c(=O)oc12 ?
RanGTP-Imp inh: -16.5

Results for COCC(=O)Nc1ccc(OC)c(Cl)c1 ?
TbHK1 inh: -0.8; Runt-SMMHC FRET: 2.0; Hck Nef HTS: -24.1; Runt-CBFb FRET: 2.4; RanGTP-Imp inh: 2.5

How did Cc1ccc(C(=O)Nc2sc3c(c2C(=O)NCc2ccco2)CCCC3)cc1 do in these assays?
TbHK1 inh: 13.4; Runt-SMMHC FRET: 7.0; Hck Nef HTS: 26.8; Runt-CBFb FRET: -0.7; RanGTP-Imp inh: 2.9

Results for CC1(C)CC(=O)C2=C(C1)OC1=C(C(=O)CC(C)(C)C1)C2c1ccc(O)cc1O ?
TbHK1 inh: 14.0; Runt-SMMHC FRET: 42.0; Hck Nef HTS: 0.0; Runt-CBFb FRET: 6.4; RanGTP-Imp inh: 92.5*

What do the screens show for `N#C/C(=C\c1c(N2CCC(C(N)=O)CC2)nc2ccccn2c1=O)C(=O)NCc1ccco1`?
TbHK1 inh: -7.3; Runt-SMMHC FRET: 106.9*; Hck Nef HTS: 2.6; Runt-CBFb FRET: 127.6*; RanGTP-Imp inh: 8.0

How did N#CC1=C(N)Oc2cc(N)ccc2C1c1ccc(Cl)cc1 (centres undefined) do in these assays?
RanGTP-Imp inh: 60.9*

What do the screens show for `CCn1c(=O)cc(N2CCN(C(=O)c3ccco3)CC2)[nH]c1=O`?
TbHK1 inh: -4.4; Runt-SMMHC FRET: 2.8; Hck Nef HTS: -5.0; Runt-CBFb FRET: -0.2; RanGTP-Imp inh: 10.0

What do the screens show for `CCOC(=O)c1cccnc1SCc1cc(=O)n2ccccc2n1`?
TbHK1 inh: -29.8; Runt-SMMHC FRET: 0.4; Hck Nef HTS: -1.6; Runt-CBFb FRET: -1.8; RanGTP-Imp inh: 6.7

What do the screens show for `Cc1ccc(-c2ccc(=O)n(CC(=O)NCCC(C)C)n2)cc1`?
RanGTP-Imp inh: 3.0

Results for c1ccc2[nH]c(SN3CCOCC3)nc2c1 ?
TbHK1 inh: -0.4; Runt-SMMHC FRET: 62.0*; Hck Nef HTS: -1.6; Runt-CBFb FRET: 3.6

What do the screens show for `CC(C)N1CCc2c(sc(NC(=O)c3cc4cc([N+](=O)[O-])ccc4s3)c2C(N)=O)C1`?
TbHK1 inh: -15.2; Runt-SMMHC FRET: -0.5; Hck Nef HTS: 9.3; Runt-CBFb FRET: -2.1; RanGTP-Imp inh: 32.9*

Results for Cc1nnc(SCc2cc(=O)oc3cc(O)ccc23)n1Cc1ccccc1 ?
TbHK1 inh: -9.1; Runt-SMMHC FRET: 127.4*; Hck Nef HTS: 6.7; Runt-CBFb FRET: 84.7*; RanGTP-Imp inh: 11.6

How did O=S(=O)(c1ccccc1)N1N=C(c2cccs2)CC1c1ccc(F)cc1 (centres undefined) do in these assays?
TbHK1 inh: -2.2; Runt-SMMHC FRET: -9.7; Hck Nef HTS: -1.9; Runt-CBFb FRET: -1.4; RanGTP-Imp inh: 0.9

How did O=S(=O)(c1ccc(Oc2ccc(S(=O)(=O)N(CCO)CCO)cc2)cc1)N(CCO)CCO do in these assays?
TbHK1 inh: 1.7; Runt-SMMHC FRET: 1.2; Hck Nef HTS: 20.6; Runt-CBFb FRET: -0.5; RanGTP-Imp inh: -2.1

What do the screens show for `CC(=O)c1ccc(N/N=C(/C(N)=O)C2=NC(C)(C)Cc3ccccc32)cc1`?
TbHK1 inh: -17.3; Runt-SMMHC FRET: 2.2; Hck Nef HTS: 72.1*; Runt-CBFb FRET: -3.8; RanGTP-Imp inh: 8.7

What do the screens show for `Cn1c(=O)c2sccc2n(Cc2cccc(Br)c2)c1=O`?
RanGTP-Imp inh: 1.5

How did CN1CCc2c(sc(NC(=O)c3ccco3)c2C(N)=O)C1 do in these assays?
RanGTP-Imp inh: 83.0*

How did CCN(CC)CCNC(=S)Nc1ccc(F)cc1 do in these assays?
TbHK1 inh: 5.6; Runt-SMMHC FRET: -3.1; Hck Nef HTS: 14.0; Runt-CBFb FRET: -1.7; RanGTP-Imp inh: 4.4

What do the screens show for `CC1CC(NC(=O)c2c(O)nc3sccn3c2=O)CC(C)(C)C1` (centres undefined)?
RanGTP-Imp inh: 0.6

How did CCCn1nc(NC(=O)c2ccco2)c2cc3cc(C)ccc3nc21 do in these assays?
TbHK1 inh: -2.2; Runt-SMMHC FRET: 81.6*; Hck Nef HTS: -8.8; Runt-CBFb FRET: 49.4; RanGTP-Imp inh: 79.0*

Results for CCCCOC(=O)c1ccc(-c2ccc(/C=N/NC(=S)NCC)o2)cc1 ?
TbHK1 inh: -33.3; Runt-SMMHC FRET: 8.9; Hck Nef HTS: 2.4; Runt-CBFb FRET: 3.4; RanGTP-Imp inh: 43.5*

What do the screens show for `CNC(=O)c1c(NC(=O)c2ccc(S(=O)(=O)N3CCCCC3)cc2)sc2c1CCN(C(C)C)C2`?
RanGTP-Imp inh: 93.3*

What do the screens show for `Cc1cccc(N2CCN(C(=O)c3ccc4nc(-c5ccco5)c(-c5ccco5)nc4c3)CC2C)c1` (centres undefined)?
TbHK1 inh: -12.1; Runt-SMMHC FRET: -14.7; Hck Nef HTS: 9.2; Runt-CBFb FRET: 12.7; RanGTP-Imp inh: 35.1*
